Experimental data published in ChEMBL document CHEMBL4732024, “Second-generation tricyclic pyrimido-pyrrolo-oxazine mTOR inhibitor with predicted blood-brain barrier permeability” (RSC Med Chem, 2021).

Tests used:
[1] = Inhibition of mTORC2 in human A2058 cells assessed as reduction in PKB phosphorylation at S473 residue incubated for 1 hr by Western blot analysis; format: cell-based; details: A2058, 1 h
Outline: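 A2058 melanoma cells were used. mTORC1 activity was read as phospho-S6 ribosomal protein (Ser235/236), and mTORC2 activity as phospho-PKB/Akt (Ser473). IC50 came from a 7-point 1:2 serial dilution, with each concentration measured in triplicate. Data are reported as mean ± SD.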

[2] = target: Serine/threonine-protein kinase mTOR (Homo sapiens, UniProt P42345); experiment: Inhibition of alexa fluor 647-labeled kinase tracer 314 binding to recombinant N-terminal GST-fused mTOR (1360 to 2549 residues) (unknown origin) by TR-FRET assay
Outline: (§1)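 LanthaScreen TR-FRET displacement of tracer from the ATP-binding site of recombinant kinase. 10-point 1:4 serial dilution with each concentration in duplicate. IC50 converted to Ki using a factor of 2.05 for mTOR and 9.84 for p110α. Reported as mean ± SD.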

[3] = target: Phosphatidylinositol 4,5-bisphosphate 3-kinase catalytic subunit alpha isoform (Homo sapiens, UniProt P42336); experiment: Inhibition of alexa fluor 647-labeled kinase tracer 314 binding to recombinant N-terminal His6-tagged p110alpha (unknown origin) by TR-FRET assay; outline: as §1
[4] = target: T1, MDR1 (P-gp, ABCB1) (Homo sapiens, UniProt P08183); experiment: Substrate activity at human MDR1 expressed in MDCK cells assessed as apparent permeability at 1 uM by UPLS-MS/MS analysis; format: ADME, cell-based
Outline: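 TransWell assay in CRISPR-Cas9 MDCK cells expressing human MDR1 with endogenous canine MDR1 knocked out (MDCK-hMDR1^cMDR1-ko), grown on filters; apparent permeability measured apical to basolateral.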

[5] = target: T1, MDR1 (P-gp, ABCB1); experiment: Substrate activity at human MDR1 expressed in MDCK cells assessed as efflux ratio of apparent permeability across basolateral to apical side over apical to basolateral side at 1 uM by UPLS-MS/MS analysis; format: ADME, cell-based
[6] = target: mTORC1 (Homo sapiens, UniProt P42345); experiment: Inhibition of mTORC1 in human A2058 cells assessed as reduction in S6 ribosomal protein phosphorylation at Ser235/236 residues incubated for 1 hr by Western blot analysis; format: cell-based
Outline: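 A2058 melanoma cells; phospho-S6 (Ser235/236) used as the mTORC1 readout. IC50 from a 7-point 1:2 serial dilution, each concentration in triplicate. Reported as mean ± SD.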

[7] = target: T2, CYP1A1 (Homo sapiens, UniProt P04798); experiment: (§2) Stability of compound assessed as recombinant human CYP1A1 expressed in baculovirus infected insect cells mediated compound metabolism by measuring parent compound remaining at 1 uM preincubated with NADP+ regenerating system for 10 mins followed by enzyme addition and measured after 60 mins by LC-MS analysis; format: ADME; details: time 70 min, read-out: Stabilty
T2 sequence (P04798 whole entry): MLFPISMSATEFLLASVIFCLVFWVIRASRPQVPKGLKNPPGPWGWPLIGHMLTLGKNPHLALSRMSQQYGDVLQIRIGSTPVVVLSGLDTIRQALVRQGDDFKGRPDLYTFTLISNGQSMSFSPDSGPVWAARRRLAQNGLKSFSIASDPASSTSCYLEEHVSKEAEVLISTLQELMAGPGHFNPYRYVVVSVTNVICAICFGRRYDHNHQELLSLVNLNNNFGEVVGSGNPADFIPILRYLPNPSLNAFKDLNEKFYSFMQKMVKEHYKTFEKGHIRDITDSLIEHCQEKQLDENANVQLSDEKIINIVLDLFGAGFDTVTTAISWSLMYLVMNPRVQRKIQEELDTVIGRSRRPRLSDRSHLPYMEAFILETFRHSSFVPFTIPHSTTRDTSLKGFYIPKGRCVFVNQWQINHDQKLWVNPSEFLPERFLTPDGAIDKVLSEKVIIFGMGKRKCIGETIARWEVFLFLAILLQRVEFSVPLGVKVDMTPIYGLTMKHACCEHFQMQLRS
Outline: (§3)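 Individual human recombinant CYP isoenzymes; percentage of parent compound remaining after 60 min incubation.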

[8] = target: T3, CYP1A2 (Homo sapiens, UniProt P05177); experiment: as §2, with “CYP1A2” for “CYP1A1”; format: ADME; details: time 70 min, read-out: Stabilty; outline: as §3
T3 sequence (P05177 whole entry): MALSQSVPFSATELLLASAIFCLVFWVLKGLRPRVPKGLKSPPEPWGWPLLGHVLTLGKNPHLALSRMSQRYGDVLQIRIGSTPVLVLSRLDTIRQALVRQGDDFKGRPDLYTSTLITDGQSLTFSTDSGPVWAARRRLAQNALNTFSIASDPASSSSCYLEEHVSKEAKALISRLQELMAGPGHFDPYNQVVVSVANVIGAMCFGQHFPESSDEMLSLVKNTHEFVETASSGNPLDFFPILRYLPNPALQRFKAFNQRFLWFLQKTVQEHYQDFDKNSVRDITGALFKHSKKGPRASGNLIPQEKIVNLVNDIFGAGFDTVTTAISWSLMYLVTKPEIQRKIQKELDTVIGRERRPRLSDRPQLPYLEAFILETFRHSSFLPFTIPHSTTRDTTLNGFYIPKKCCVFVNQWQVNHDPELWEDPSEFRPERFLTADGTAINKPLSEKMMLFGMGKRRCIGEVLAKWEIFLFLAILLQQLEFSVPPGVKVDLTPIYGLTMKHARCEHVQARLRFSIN

Chain of Phosphatidylinositol 4,5-bisphosphate 3-kinase catalytic subunit alpha isoform (P42336 whole entry, canonical isoform): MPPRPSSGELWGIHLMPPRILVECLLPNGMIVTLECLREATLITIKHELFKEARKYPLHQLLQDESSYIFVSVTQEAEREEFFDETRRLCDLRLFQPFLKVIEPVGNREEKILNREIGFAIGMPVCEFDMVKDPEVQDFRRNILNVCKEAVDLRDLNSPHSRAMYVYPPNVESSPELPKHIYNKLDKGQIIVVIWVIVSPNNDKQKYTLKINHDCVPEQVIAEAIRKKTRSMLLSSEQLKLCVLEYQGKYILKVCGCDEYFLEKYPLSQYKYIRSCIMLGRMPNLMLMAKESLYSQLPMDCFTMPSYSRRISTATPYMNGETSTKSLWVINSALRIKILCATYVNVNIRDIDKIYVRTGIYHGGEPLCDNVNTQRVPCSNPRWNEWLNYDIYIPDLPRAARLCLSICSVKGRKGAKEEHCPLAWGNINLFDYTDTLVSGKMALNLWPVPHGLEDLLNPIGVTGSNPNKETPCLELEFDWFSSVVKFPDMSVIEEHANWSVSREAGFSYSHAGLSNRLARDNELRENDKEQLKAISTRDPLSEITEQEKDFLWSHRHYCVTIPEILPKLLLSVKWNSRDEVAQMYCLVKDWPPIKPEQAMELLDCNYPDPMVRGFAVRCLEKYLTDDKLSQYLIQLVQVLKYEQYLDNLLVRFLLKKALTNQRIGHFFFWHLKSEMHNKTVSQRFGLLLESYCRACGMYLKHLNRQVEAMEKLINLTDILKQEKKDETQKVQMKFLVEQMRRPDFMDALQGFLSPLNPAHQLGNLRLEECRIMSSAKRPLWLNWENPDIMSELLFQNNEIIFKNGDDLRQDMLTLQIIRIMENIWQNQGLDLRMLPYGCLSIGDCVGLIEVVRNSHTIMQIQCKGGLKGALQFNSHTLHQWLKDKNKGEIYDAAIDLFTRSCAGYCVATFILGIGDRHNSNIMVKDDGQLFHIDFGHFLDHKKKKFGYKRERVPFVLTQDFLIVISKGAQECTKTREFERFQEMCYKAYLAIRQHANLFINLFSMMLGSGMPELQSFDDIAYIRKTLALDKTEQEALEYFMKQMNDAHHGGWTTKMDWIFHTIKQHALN
T1 sequence (P08183 whole entry): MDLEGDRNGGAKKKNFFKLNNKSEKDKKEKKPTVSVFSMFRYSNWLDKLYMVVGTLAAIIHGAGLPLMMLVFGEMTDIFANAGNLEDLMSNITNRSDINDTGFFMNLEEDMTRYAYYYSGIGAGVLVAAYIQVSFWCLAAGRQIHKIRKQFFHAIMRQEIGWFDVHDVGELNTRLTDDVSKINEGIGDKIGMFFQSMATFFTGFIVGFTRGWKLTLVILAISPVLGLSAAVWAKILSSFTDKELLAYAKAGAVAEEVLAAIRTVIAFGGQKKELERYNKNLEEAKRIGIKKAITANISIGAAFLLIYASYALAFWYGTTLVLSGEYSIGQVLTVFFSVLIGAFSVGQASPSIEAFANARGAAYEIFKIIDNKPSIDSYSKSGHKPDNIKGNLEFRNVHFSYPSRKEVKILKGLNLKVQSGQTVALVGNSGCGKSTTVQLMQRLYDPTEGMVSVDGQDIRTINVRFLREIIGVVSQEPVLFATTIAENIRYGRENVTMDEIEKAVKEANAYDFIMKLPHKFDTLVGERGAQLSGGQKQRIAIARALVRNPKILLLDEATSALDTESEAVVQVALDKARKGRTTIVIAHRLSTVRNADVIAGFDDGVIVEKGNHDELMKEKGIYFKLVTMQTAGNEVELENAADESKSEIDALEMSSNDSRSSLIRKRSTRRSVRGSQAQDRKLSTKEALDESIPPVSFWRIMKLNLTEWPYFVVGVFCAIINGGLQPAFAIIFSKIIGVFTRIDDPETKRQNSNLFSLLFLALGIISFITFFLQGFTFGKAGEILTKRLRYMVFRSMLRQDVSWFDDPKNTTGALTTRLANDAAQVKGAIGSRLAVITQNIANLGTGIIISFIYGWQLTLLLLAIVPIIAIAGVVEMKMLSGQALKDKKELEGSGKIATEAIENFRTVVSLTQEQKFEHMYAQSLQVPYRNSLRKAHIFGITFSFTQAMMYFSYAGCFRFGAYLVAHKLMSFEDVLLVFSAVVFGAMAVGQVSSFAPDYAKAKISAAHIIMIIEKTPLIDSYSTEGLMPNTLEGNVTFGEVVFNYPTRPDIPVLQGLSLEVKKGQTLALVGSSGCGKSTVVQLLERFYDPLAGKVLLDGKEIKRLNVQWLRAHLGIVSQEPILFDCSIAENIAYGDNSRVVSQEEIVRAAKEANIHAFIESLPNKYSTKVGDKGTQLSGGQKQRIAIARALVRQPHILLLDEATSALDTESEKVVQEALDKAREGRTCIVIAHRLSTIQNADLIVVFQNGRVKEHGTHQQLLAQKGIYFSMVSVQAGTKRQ

Row | SMILES | IC50 [1] | Ki [2] | Ki [3] | Papp A→B at 1 µM [4] | efflux ratio at 1 µM [5] | IC50 [6] | remaining at 1 h, 1 µM [7] | remaining at 1 h, 1 µM [8]
1 | C[C@@H]1COCCN1c1nc(-c2nnc(N)s2)nc2c1C[C@@H]1COCCN21 | 135 nM | 8.2 nM | 1550 nM | < 60 ×10⁻⁶ cm/s | > 20 | 80 nM |  | 
2 | C[C@@H]1COCCN1c1nc(-c2cnc(N)nc2C(F)F)nc2c1C[C@@H]1COCCN21 |  | 34 nM | 17 nM |  |  | 119 nM |  | 
3 | C[C@@H]1COCCN1c1nc(-c2ccc(N)nn2)nc2c1C[C@@H]1COCCN21 | 162 nM | 11 nM | 847 nM |  |  | 84 nM |  | 
4 | C[C@@H]1COCCN1c1nc(-c2cnc(N)nc2C(F)(F)F)nc2c1C[C@@H]1COCCN21 | 446 nM | 249 nM | 55 nM |  |  | 694 nM |  | 
5 | C[C@@H]1COCCN1c1nc(-c2cnc(N)cc2C(F)(F)F)nc2c1C[C@@H]1COCCN21 | 1090 nM | 118 nM | 272 nM |  |  | 776 nM |  | 
6 | C[C@@H]1COCCN1c1nc(-c2cnc(N)c(C(F)(F)F)c2)nc2c1C[C@@H]1COCCN21 | 549 nM | 33 nM | > 20000 nM |  |  | 348 nM |  | 
7 | C[C@@H]1COCCN1c1nc(-c2nc(N)ns2)nc2c1C[C@@H]1COCCN21 | 512 nM | 58 nM | 806 nM |  |  | 261 nM |  | 
8 | C[C@@H]1COCCN1c1nc(-c2cnc(N)cn2)nc2c1C[C@@H]1COCCN21 |  |  |  | < 60 ×10⁻⁶ cm/s | > 20 |  |  | 
9 | C[C@@H]1COCCN1c1nc(-c2cnc(N)s2)nc2c1C[C@@H]1COCCN21 | 157 nM | 15 nM | 2490 nM | < 60 ×10⁻⁶ cm/s | > 20 | 102 nM | 48% | 87%
10 | C[C@@H]1COCCN1c1nc(-c2cnc(N)cc2C(F)F)nc2c1C[C@@H]1COCCN21 | 253 nM | 12 nM | 232 nM |  |  | 67 nM |  | 
